The text below walks through data of ChEMBL document CHEMBL2176921, “Nitazoxanide Disrupts Membrane Potential and Intrabacterial pH Homeostasis of Mycobacterium tuberculosis” (ACS Med Chem Lett, 2011).

One may read the MIC as the least concentration at which growth counts as inhibited.

In series [1] the test system is Mycobacterium tuberculosis. Kind of series: Antitubercular activity against Mycobacterium tuberculosis H37Rv assessed as disruption of membrane potential at 0.4 ug/ml after 20 mins at pH 7.4 by DiOC2-based spectrofluorimetric analysis. The class given is functional, organism-based. Summed up: (§1)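 H37Rv grown to mid-log (OD580 ~0.6), resuspended to OD580 ~1.0 in 7H9 with 0.2% glycerol, 0.2% dextrose, 0.085% NaCl, 0.02% Tyloxapol at set pH (7.4, 5.5, 4.5; 5.5 also with 0.5 mM NaNO2). Compound added at 0.002–20 μg/mL final, then 15 μM DiOC2 for 20 min at room temperature, washed. Controls: CCCP 5 μM, rifampicin 0.4 μg/mL, DMSO. Red (488/610)/green (488/530) fluorescence ratio; triplicates, two experiments.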

Series [2] relates to Mycobacterium tuberculosis. Kind of series: Antitubercular activity against Mycobacterium tuberculosis H37Rv assessed as disruption of membrane potential at 5 uM after 20 mins at pH 7.4 by DiOC2-based spectrofluorimetric analysis. The class given is functional, organism-based. Summed up:
as §1

Series [3] deals with Mycobacterium tuberculosis. The series can be described thus: Antitubercular activity against Mycobacterium tuberculosis H37Rv assessed as disruption of membrane potential at 0.002 to 20 ug/ml after 20 mins at pH 5.5 by DiOC2-based spectrofluorimetric analysis. The class given is functional, organism-based. Summed up:
as §1

For series [4], the system named is Mycobacterium tuberculosis. Kind of series: Antitubercular activity against Mycobacterium tuberculosis H37Rv assessed as disruption of membrane potential at 0.002 to 20 ug/ml after 20 mins at pH 4.5 by DiOC2-based spectrofluorimetric analysis. The class given is functional, organism-based. The method, boiled down:
as §1

Series [5] has as its system Mycobacterium tuberculosis. The series can be described thus: Antitubercular activity against Mycobacterium tuberculosis H37Rv assessed as disruption of membrane potential after 20 mins at pH 7.4 by DiOC2-based spectrofluorimetric analysis. The class given is functional, organism-based. Summed up:
as §1

The test system of series [6] is Mycobacterium tuberculosis. The series can be described thus: Antitubercular activity against Mycobacterium tuberculosis H37Rv expressing pH sensitive ratiometric GFP assessed as reduction of intrabacterial pH at 0.002 to 20 ug/ml after 16 hrs at pH 7.5 by spectrofluorimetric analysis. The class given is functional, organism-based. Summed up: (§2)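 H37Rv carrying pH-sensitive ratiometric GFP plasmid, grown to mid-log (OD580 ~0.6), diluted to OD580 ~0.3 in 7H9 at pH 7.5, 6.5 or 5.5, with or without 0.5 mM NaNO2. Compound or DMSO exposure 16 h. Fluorescence at excitation 395/emission 510 and excitation 475/emission 510; intrabacterial pH inferred from the ratio of the two readings.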

For series [7], the system named is Mycobacterium tuberculosis H37Rv. The series can be described thus: Drug uptake in Mycobacterium tuberculosis H37Rv at 1 to 10 fold MIC after 16 hrs by LC/MS analysis. The class given is ADME, organism-based. As to conditions: in vivo.
Series [8] has the same test system. Kind of series: Drug metabolism in Mycobacterium tuberculosis H37Rv assessed as tizoxanide formation at 1 to 10 fold MIC after 16 hrs by LC/MS analysis. The class given is ADME, organism-based. Particulars: in vivo.
Series [9] has as its system Mycobacterium tuberculosis. The series can be described thus: Antitubercular activity against Mycobacterium tuberculosis H37Rv expressing pH sensitive ratiometric GFP assessed as reduction of intrabacterial pH after 16 hrs at pH 7.5 by spectrofluorimetric analysis. The class given is functional, organism-based. Summed up: as §2
For series [10], the system named is Mycobacterium tuberculosis. The series can be described thus: Antitubercular activity against Mycobacterium tuberculosis H37Rv. The class given is functional.
Series [11] concerns Mycobacterium tuberculosis H37Rv. Kind of series: Drug metabolism in Mycobacterium tuberculosis H37Rv assessed as [13C]acetylation at 1 to 10 fold MIC after 16 hrs by LC/MS analysis. The class given is ADME, organism-based. Particulars: in vivo.

Converted amounts (≈) assume the structure as drawn. The source made the active and inactive calls. The rule behind the calls is not given here.

`CO[C@H]1/C=C/O[C@@]2(C)Oc3c(C)c(O)c4c(O)c(c(/C=N/N5CCN(C)CC5)c(O)c4c3C2=O)NC(=O)/C(C)=C\C=C\[C@H](C)[C@H](O)[C@@H](C)[C@@H](O)[C@@H](C)[C@H](OC(C)=O)[C@@H]1C`: the outcome in series [1] was inactive.
As for `N#CC(C#N)=NNc1cccc(Cl)c1`, in [2], the result was Active.
Regarding `O=C(Nc1ccc([N+](=O)[O-])cc1Cl)c1cc(Cl)ccc1O`, the outcome in [3] and in series [6] was Active. For the same molecule, in series [4], the outcome was inactive. The Activity entry in series [5] is “Dose-dependent effect”.
As for `CC(=O)Oc1ccccc1C(=O)Nc1ncc([N+](=O)[O-])s1` [NITAZOXANIDE], in series [7], the Drug uptake entry is “Active”. The Drug metabolism entry in [8] is “Active”. In addition, the Activity result in [9] and in series [5] was “Dose-dependent effect” throughout. In series [10], this molecule had a minimal inhibitory concentration (MIC) of 1 µg/mL (≈ 3.25 µM). Also, the outcome in series [3] was Active. In addition, the outcome in series [4] was inactive.
Regarding `O=C(Nc1ncc([N+](=O)[O-])s1)c1ccccc1O` [TIZOXANIDE], in [11], the Drug metabolism entry was “Not Active”.
